The test system of one experiment is Fusarium oxysporum. Put plainly: Antifungal activity against Fusarium oxysporum CBS 149.25 upto 100 ug/mL after 24 hrs by microtiter plate assay. It is filed as functional, organism-based. A digest of the protocol:
(§1)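 Broth microdilution in microtiter plates, following an earlier published method. Each test fungus was inoculated at 1×10^5 spores/mL. Plates were incubated for 24 h at 27 °C, and antifungal activity was then scored.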

For experiment [1], the system named is Rhodotorula glutinis. The experiment is described as follows: Antifungal activity against Rhodotorula glutinis ATCC 26085 upto 100 ug/mL after 24 hrs by microtiter plate assay. The experiment is classed as functional, organism-based. A digest of the protocol:
as §1

Experiment [2] relates to Nadsonia fulvescens. Put plainly: Antifungal activity against Nadsonia fulvescens ATCC 24236 upto 100 ug/mL after 24 hrs by microtiter plate assay. It is filed as functional, organism-based. In outline:
as §1

The test system of experiment [3] is Eremothecium coryli. The experiment is described as follows: Antifungal activity against Nematospora coryli ATCC 10647 upto 100 ug/mL after 24 hrs by microtiter plate assay. The experiment is classed as functional, organism-based. A digest of the protocol: as §1
The test system of experiment [4] is Paecilomyces variotii. Put plainly: Antifungal activity against Paecilomyces variotii ETH 114646 upto 100 ug/mL after 24 hrs by microtiter plate assay. The experiment is classed as functional, organism-based. In outline: as §1
Experiment [5] relates to Eremothecium coryli. Put plainly: Antifungal activity against Nematospora coryli ATCC 10647 after 24 hrs by microtiter plate assay. The experiment is classed as functional. The settings on record: ATCC 10647, 24 h. In outline:
as §1

Experiment [6] deals with Paecilomyces variotii. The experiment is described as follows: Antifungal activity against Paecilomyces variotii ETH 114646 after 24 hrs by microtiter plate assay. It is filed as functional. In outline:
as §1

The subject of experiment [7] is Nadsonia fulvescens. Put plainly: Antifungal activity against Nadsonia fulvescens ATCC 24236 after 24 hrs by microtiter plate assay. The experiment is classed as functional. The settings on record: ATCC 24236, 24 h. In outline:
as §1

The test system of experiment [8] is Rhodotorula glutinis. Put plainly: Antifungal activity against Rhodotorula glutinis ATCC 26085 after 24 hrs by microtiter plate assay. It is filed as functional. Particulars: ATCC 26085, 24 h. A digest of the protocol: as §1
The subject of the next experiment is L1210. Put plainly: Cytotoxicity against mouse L1210 cells by Giemsa staining. The experiment is classed as functional.
In a further experiment the test system is HL-60. Put plainly: Cytotoxicity against human HL60 cells by Giemsa staining. It is filed as functional.
A further experiment deals with HeLa. Put plainly: Cytotoxicity against human HeLa S3 cells by Giemsa staining. It is filed as functional.

Converted amounts (≈) assume the structure as drawn. The source made the active and inactive calls. The rule behind the calls is not given here.

On to `CCCCC(/C=C(C)/C=C/C=C/C(=O)N1CCCC1CO)OC` (configuration not stated), for which the result in the experiment on Fusarium oxysporum, in the experiment on Rhodotorula glutinis [1], with Nadsonia fulvescens [2], in the experiment with Eremothecium coryli [3] and with Paecilomyces variotii [4] was inactive.
As for `CCCC[C@@H](O)/C=C(C)/C=C/C=C/C(=O)N1CCCC1=O` [PECILOCIN], the MIC in the experiment with Eremothecium coryli [5], against Paecilomyces variotii [6], against Nadsonia fulvescens [7] and against Rhodotorula glutinis [8] was 1 µg/mL (≈ 3.43 µM) in each case.
In the case of `CCCCC(O)/C=C(C)/C=C/C=C/C(=O)N1CCCC1CO` (configuration not stated) [VIRIDITIN], the result in the experiment on Fusarium oxysporum, with Rhodotorula glutinis [1], in the experiment on Nadsonia fulvescens [2], with Eremothecium coryli [3] and in the experiment on Paecilomyces variotii [4] was inactive. Moreover, the IC90 with L1210, in the experiment with HL-60 and with HeLa was 25 µg/mL (≈ 81.3 µM) each time.

Values taken from ChEMBL document CHEMBL1142645, “New variotin analogues from Aspergillus viridi-nutans” (2000).
